High-throughput results as filed in PubChem BioAssay.
Sampled rows, rich in hits. Any-hit rate of the full collection: about 3.9%.
tim10-1 inh = growth inhibitors of tim10-1 mutant yeast. actives 2.2% (n = 330,000). inhibition, % at 20 µM. S. cerevisiae tim10-1 ts strain growth, BacTiter-Glo, 24 h;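 active means inhibition of at least 40%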;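 further: mutant grown at 25 °C; 0% = DMSO wells with yeast and 100% = wells holding no yeast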
tim23-1 inh = growth inhibitors of tim23-1 mutant yeast. AID 463212. inhibition, % at 20 µM. S. cerevisiae tim23-1 growth, BacTiter-Glo luminescence, 24 h. actives 1.3% (n = 330,000);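 active means growth inhibition of the mutant yeast at or above 50%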;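 further: temperature-sensitive mutant grown at 25 °C; plate controls were DMSO-treated mutant yeast for no effect and medium wells lacking yeast for full effect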
UPR CHOP act = activators of apoptotic arm of unfolded protein response (CHOP) | AID 449763 | CHO-CHOP luciferase reporter, UPR activation, luminescence; percent of tunicamycin response over DMSO baseline | activation, % at 10 µM | actives 0.34% (n = 330,000);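 active means at 10 µM dose, activation of 40% or more, normalized to positive control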;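 further: 100% = tunicamycin at 10 µg/mL and 0% = DMSO alone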
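System: CHO-CHOP luciferase reporter cell line; amount: 500 cells/well; buffer or medium: F12 medium containing 10% fetal bovine serum; incubation: 6 h compound exposure at 37 °C after overnight seeding; measured by: luciferase luminescence after 10 min with Steady-Glo reagent; evaluation: % reporter activation, DMSO baseline versus tunicamycin full activation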
TIM10 inh = TIM10 yeast growth inhibition; S. cerevisiae TIM10 strain growth, BacTiter-Glo luminescence, 24 h; actives 1.4% (n = 330,000); inhibition, % at 10 µM; AID 463195;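 active means inhibition of 40% or more at the single tested concentration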;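 further: wild-type TIM10 isogenic control strain grown at permissive 25 °C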
XBP1 UPR activ = adaptive UPR (XBP1) activation. AID 463104. activation, % at 20 µM. actives 0.33% (n = 330,000). CHO-XBP1 luciferase reporter, IRE1-XBP1 UPR activation, luminescence; percent of tunicamycin response, DMSO as zero;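 active means versus positive control, 20 µM dose yields 30% or more activation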;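 further: 100% = tunicamycin at 10 µg/mL and 0% = DMSO only wells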
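incubation = overnight seeding at 37 °C, 6 h compound treatment at 37 °C | assay system = CHO-XBP1 cells stably carrying IRE1-XBP1-driven luciferase reporter | input = 1000 cells per well | detection = luciferase luminescence | dosing = single point, 20 µM final compound, 1% DMSO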
TIM10 conf = confirmation of TIM10 yeast growth inhibitors; shares compounds with TIM10 inh; S. cerevisiae tim10 strain growth, BacTiter-Glo luminescence, 24 h; inhibition, % at 10 µM; actives 63% (n = 4,600);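 active means inhibition of yeast growth at or above a set limit in either of two replicates at 10 µM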;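 further: this counterscreen used the strain with wild-type TIM10; 0% = yeast with DMSO and 100% = medium wells lacking yeast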
An asterisk follows results filed as active; . = no result shown.

SMILES | tim10-1 inh | tim23-1 inh | UPR CHOP act | TIM10 inh | XBP1 UPR activ | TIM10 conf
COc1ccc(-c2n[nH]c(C)c2-c2cscn2)c(O)c1 | 1.5 | 8.7 | -0.5 | 9.7 | -2.3 | .
O=C(/C(=N/N=C/c1ccc(O)c(O)c1O)c1ccccc1)c1ccccc1 | 12.7 | 44.7 | 0.0 | 44.6* | 0.3 | -1.1
O=C(NCC1CCCO1)c1cc2ccccc2oc1=O (centres undefined) | 5.9 | 5.7 | 3.7 | 95.2* | 1.9 | -6.4
CCc1cccc(CC)c1NC(=S)NCc1ccc2c(c1)OCO2 | 38.6 | 36.8 | 4.3 | 41.0* | 0.5 | 0.5
CN(CC(=O)NC(=O)NCc1ccccc1)CC(=O)Nc1ccc(Cl)c(Cl)c1 | -15.2 | 25.5 | -0.7 | 5.7 | -6.4 | .
c1ccc(-c2csc(Nc3ccc4c(c3)OCCO4)n2)cc1 | 36.8 | 31.8 | 3.4 | 41.4* | -0.1 | 5.2
CCOc1ccc(N/C(=C(/C(Cl)=C(Cl)Cl)[N+](=O)[O-])n2cncn2)cc1 | 17.2 | 9.6 | 1.0 | 5.3 | -4.2 | .
Cc1cccc(NC(=O)CNC(=O)COc2cccnc2[N+](=O)[O-])c1C | 14.0 | 13.1 | 1.8 | 3.4 | -1.5 | .
COc1ccc2nc(N3CCCC(C(=O)NCCCN4C(C)CCCC4C)C3)sc2c1 (centres undefined) | -2.7 | 12.2 | 0.9 | 8.1 | 0.9 | .
COC(=O)c1sccc1NC(=O)c1cc(-c2cc(C)ccc2C)nc2ccccc12 | 9.0 | 13.3 | 1.2 | 17.8 | 0.2 | .
CCN(C(=O)CSc1nnc(SC)s1)c1c(N)n(Cc2ccccc2)c(=O)[nH]c1=O | -2.2 | 5.9 | 1.6 | 5.3 | 3.4 | .
O=[N+]([O-])c1ccc(-c2nc(Nc3ccc(O)cc3)c3ccccc3n2)cc1 | -9.5 | -0.7 | 4.1 | 4.5 | 24.1 | .
CN1/C(=C/C(=O)C2CC2)C(C)(C)c2ccccc21 | -2.0 | 9.8 | 1.4 | -21.5 | 2.9 | .
Cc1cc(Cl)ccc1OCC(=O)NNC(=O)c1cccnc1 | -22.0 | 1.8 | -0.6 | 80.1* | -2.0 | -7.1
COc1cccc(C(c2c(C)[nH]n(-c3ccccc3)c2=O)c2c(C)[nH]n(-c3ccccc3)c2=O)c1O | 25.1 | 40.5 | -0.8 | 33.4 | -4.6 | .
Cc1sc2ncn(CC(=O)NCCCC(=O)Nc3ccc(C(C)C)cc3)c(=O)c2c1C | -0.9 | -0.8 | 0.9 | -29.9 | -1.0 | .
CN(c1ccccc1)S(=O)(=O)c1ccc(NC(=S)NC(=O)C2CC2)cc1 | 31.8 | 33.7 | 0.0 | 41.2* | -0.6 | -3.4
CCC(CO)NC1=CC(=O)CCC1 (centres undefined) | 7.1 | 6.9 | -2.2 | -2.0 | 1.3 | .
COc1ccc2cc(CN(Cc3ccco3)C(c3nnnn3C3CCCCC3)C(C)C)c(=O)[nH]c2c1 (centres undefined) | 32.3 | 35.2 | 3.6 | 17.3 | 0.9 | .
Cc1c(Cl)cccc1NC(=S)NCc1ccc(Cl)cc1 | 24.5 | -10.5 | -1.0 | -10.4 | -4.2 | .
CC1=NN(c2ccccc2)C(=O)/C1=C\C=C\c1ccccc1 | 28.5 | 42.4 | 3.1 | 54.1* | -1.0 | 38.1*
CC(C)Cn1[nH]c2c3c(ccc2c1=O)C(=O)c1ccccc1C3=O | 24.1 | 28.4 | -1.1 | 57.5* | 8.6 | 49.0*
COc1ccc(NC(=O)c2cccc(OC(F)F)c2)cc1Cl | 37.3 | 38.6 | 4.1 | 38.3 | 8.0 | .
Cc1ccc(S(=O)(=O)NC2CCCc3ccccc32)cc1C (centres undefined) | 35.3 | 12.0 | -0.9 | 44.9* | 0.2 | -3.6
CN(C1CCCCC1)S(=O)(=O)c1ccc(NC(=S)NC(=O)c2cccs2)cc1 | 32.5 | 37.9 | -0.1 | 51.3* | 1.2 | 36.2*
SMILES | tim10-1 inh | tim23-1 inh | UPR CHOP act | TIM10 inh | XBP1 UPR activ | TIM10 conf
CCN(CC)c1ccc(-c2n[nH]c(=S)n2-c2ccccc2)cc1 | 21.3 | 31.8 | 1.5 | 40.6* | 10.3 | 27.2
Cc1csc(NC(=O)c2ccccc2O)n1 | -18.5 | -3.4 | 1.2 | -6.9 | 10.1 | .
Cc1cc(Nc2ccc(Br)cc2)nc(-c2ccccc2O)n1 | 34.4 | 45.5 | 1.4 | 43.0* | -0.9 | 49.0*
C=CCN=c1scc(-c2ccccc2)n1/N=C/c1ccccn1 | 28.1 | 44.9 | 5.2 | 48.3* | 5.8 | 43.1*
CCc1ccccc1NC(=S)NCCSc1ccc(Cl)cc1 | 35.4 | 17.5 | -1.2 | 54.7* | 0.2 | 40.1*
O=C(Nc1nccs1)c1ccc(-c2ccccc2Cl)o1 | 9.8 | 47.1 | 6.2 | 46.8* | -2.6 | 24.7
NC(=O)CC(NC(=O)Cc1ccc(Cl)cc1)c1ccc(NCCN2CCOCC2)c([N+](=O)[O-])c1 (centres undefined) | -1.6 | 10.2 | 0.6 | 4.5 | -2.4 | .
CCN(CC(=O)Nc1ccccc1C(F)(F)F)C(=O)c1ccc2[nH]c3c(c2c1)CC(C)CC3 (centres undefined) | 27.7 | 35.4 | 0.1 | 18.4 | -1.1 | .
O=C(CCc1ccccc1)Nc1ccccc1[N+](=O)[O-] | 9.8 | 10.6 | 3.8 | 10.5 | 2.1 | .
COc1ccccc1Nc1ncc(C(=O)N2CCN(Cc3ccc(OC)c(OC)c3OC)CC2)c2ccccc12 | 34.7 | 34.0 | -0.7 | 23.1 | -1.3 | .
CCOC(=O)c1c(NC(=S)NNS(=O)(=O)c2ccc(Br)cc2)sc2c1CCCCC2 | 36.8 | 25.1 | -1.3 | 39.5 | -3.8 | .
COc1ccc(-n2c(=S)[nH]c3cc(C(=O)NCc4ccco4)ccc3c2=O)cc1OC | 5.0 | 11.4 | -0.5 | 3.4 | -1.7 | .
Cc1ccc(C)c(-c2cc(C(=O)Nc3nccs3)c3ccccc3n2)c1 | 38.7 | 45.4 | 0.1 | 46.9* | 0.8 | 42.1*
O=C(Nc1ccc(Cl)cn1)c1ccc2ccccc2n1 | 8.3 | 14.6 | 6.5 | 17.5 | 8.9 | .
O=C(Nc1nc(-c2cccs2)cs1)c1ccc([N+](=O)[O-])o1 | 11.7 | 44.7 | 22.8 | 62.5* | 2.9 | 87.2*
CC(Oc1ccc(Cl)cc1)C(=O)Nc1ccccc1C(=O)N1CCOCC1 (centres undefined) | 13.5 | 19.2 | 0.5 | 2.2 | -0.5 | .
O=C(CSCc1ccccc1)N=Nc1c(O)[nH]c2ccccc12 | 33.1 | 28.3 | 5.2 | 30.8 | 4.5 | .
COc1cc(/C=C/C(=O)c2ccc(F)cc2)cc(OC)c1OC | 39.3 | 48.4 | 2.1 | 41.9* | 0.6 | 42.0*
Cc1c(Cl)cccc1NC(=S)NCc1ccccc1 | 30.4 | 27.8 | -2.2 | 46.1* | -0.8 | 20.7
CC(=O)Nc1ccc(-c2cn3c(n2)SCC3)cc1 | 0.1 | 6.1 | 4.2 | -20.3 | 0.6 | .
O=c1[nH]cnc2c1c(-c1ccccc1)cn2-c1ccc(Br)cc1 | 31.2 | 43.3 | 0.8 | 41.6* | -0.9 | 38.0*
COc1c[nH]n(C2CCCCC2)c(=O)c1=O | 22.9 | 40.0 | 1.4 | 40.3* | 1.2 | 23.3
Cc1ccccc1-n1c(-c2csc3ccccc23)n[nH]c1=S | 34.7 | 31.6 | 0.6 | 40.4* | -0.4 | -30.5
Cc1c(O)ccc2c3c(c(=O)oc12)CCCC3 | 29.5 | 31.4 | -0.2 | 41.1* | -1.9 | 31.4*
Cc1cccn2c(=O)c3cc(C(=O)NC4CCCC4)c(=N)n(CC4CCCO4)c3nc12 (centres undefined) | -3.7 | 3.2 | 2.4 | 5.3 | -0.5 | .
Cc1ccc(C(=O)NC(=S)Nc2ccccc2N2CCCC2)cc1[N+](=O)[O-] | 32.4 | 44.1 | -1.4 | 42.7* | -2.5 | -38.9
